Source: ChEMBL document CHEMBL3351691, “Steroidal alkaloids from the marine sponge Corticium niger that inhibit growth of human colon carcinoma cells” (2014)
The source made the active and inactive calls. No cut-off for these calls is given here.

What was measured:
COLO 205 = assay: Antiproliferative activity against human COLO205 cells assessed as growth inhibition after 48 hrs by XTT assay; type: functional, cell-based
Outline: (§1)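 Cells were seeded into 384-well plates (COLO205 at […] cells/well, KM12 at 2.5×10^5 cells/well) and preincubated for 24 h. DMSO samples were diluted 1:25 in medium, then given five 2:1 serial dilutions and tested in duplicate (0.4% final DMSO). Exposure was 48 h at 37 °C. XTT was then added, and formazan was read after 4 h at 450 nm against a 650 nm reference.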

HCT-15 = assay: Antiproliferative activity against human HCT15 cells assessed as growth inhibition after 48 hrs by XTT assay; type: functional, cell-based
SW-620 = assay: Antiproliferative activity against human SW620 cells assessed as growth inhibition after 48 hrs by XTT assay; type: functional, cell-based
HCC 2998 = assay: Antiproliferative activity against human HCC2998 cells assessed as growth inhibition after 48 hrs by XTT assay; type: functional, cell-based
HT-29 = assay: Antiproliferative activity against human HT-29 cells assessed as growth inhibition after 48 hrs by XTT assay; type: functional, cell-based
HCT-116 = assay: Antiproliferative activity against human HCT116 cells assessed as growth inhibition after 48 hrs by XTT assay; type: functional, cell-based
KM12 = assay: Antiproliferative activity against human KM12 cells assessed as growth inhibition after 48 hrs by XTT assay; type: functional, cell-based; outline: as §1
[1] = Antiproliferative activity against human NCI60 cells assessed as growth inhibition after 48 hrs by XTT assay; type: functional; settings: NCI60, 48 h

Compound | growth inhibition (GI) (COLO 205) | growth inhibition (GI) (HCT-15) | growth inhibition (GI) (SW-620) | growth inhibition (GI) (HCC 2998) | growth inhibition (GI) (HT-29) | growth inhibition (GI) (HCT-116) | growth inhibition (GI) (KM12) | GI50 [1]
CC(C)C1CCN(C)C1C[C@@H](C)[C@H]1CC[C@H]2C3=CC[C@H]4[C@H](N)C=CC[C@]4(C)[C@H]3CC[C@]12C (stereo partly drawn) | Active | Active | Active | Active | Active | Active | Active | –
CC(C)=C1CCNC1C[C@@H](C)[C@H]1CC[C@H]2C3=CC[C@H]4C[C@H](N)CC[C@]4(C)[C@H]3CC[C@]12C (stereo partly drawn) | Active | Active | Active | Active | Active | Active | Active | 11.5 µM
CC(=O)O[C@H]1[C@H](N)CC[C@]2(C)[C@H]3CC[C@]4(C)[C@@H]([C@H](C)CC5NCCC5=C(C)C)CC[C@H]4C3=CC[C@@H]12 (stereo partly drawn) | Active | Active | Active | Active | Active | Active | Active | 2.4 µM
